In ChEMBL document CHEMBL3997803, “Accepting the Invitation to Open Innovation in Malaria Drug Discovery: Synthesis, Biological Evaluation, and Investigation on the Structure-Activity Relationships of Benzo[b]thiophene-2-carboxamides as Antimalarial Agents” (J Med Chem, 2017):
Activity calls are given as the source filed them. The calls are words filed in the database; no cut-off is given here.

What was measured:
Plasmodium falciparum [1] = assay: Anti-parasitic activity against CQ-sensitive Plasmodium falciparum D10 assessed as growth inhibition by measuring increase in LDH release after 72 hrs by spectrophotometric method; type: functional; settings: D10, 72 h
In short: (§1)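 Asynchronous cultures (parasitemia 1–1.5%, 1% final hematocrit, human A+ RBCs) in RPMI 1640 with 1% AlbuMax, 0.01% hypoxanthine, 20 mM HEPES, 2 mM glutamine. Serial dilutions from DMSO stocks (final DMSO <1%). IC50 as mean ± SD of ≥3 experiments in duplicate.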

Plasmodium falciparum [2] = assay: Anti-parasitic activity against CQ-resistant Plasmodium falciparum W2 assessed as growth inhibition by measuring increase in LDH release after 72 hrs by spectrophotometric method; type: functional; settings: W2, 72 h; in short: as §1
[3] = Selectivity index, ratio of IC50 for SV40 large T-antigen 38 immortalized HMEC1 cells to IC50 for CQ-resistant Plasmodium falciparum W2; type: toxicity; settings: human, read-out: Ratio IC50
HMEC-1 = assay: Antiproliferative activity against SV40 large T-antigen 38 immortalized HMEC1 cells after 72 hrs by MTT assay; type: cell-based; settings: Homo sapiens, HMEC-1, 72 h
In short: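 HMEC-1 cells (SV40 large T-antigen immortalized) grown in MCDB 131 with 10% fetal calf serum, 10 ng/mL EGF, 1 μg/mL hydrocortisone, 2 mM glutamine, penicillin/streptomycin, 20 mM Hepes. Treated with serial dilutions for 72 h; proliferation read by MTT. IC50 = dose inhibiting growth 50%; mean and SD of at least three experiments in duplicate.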

[4] = Selectivity index, ratio of IC50 for SV40 large T-antigen 38 immortalized HMEC1 cells to IC50 for CQ-sensitive Plasmodium falciparum D10; type: toxicity; settings: human, read-out: Ratio IC50
[5] = Stability of the compound in RPMI 1640 medium at 1 uM up to 24 hrs by HPLC-MS/MS method; type: physicochemical
Escherichia coli [6] = assay: Inhibition of Escherichia coli ClpB ATP hydrolysis activity at 1.5 uM preincubated for 21 mins followed by ATP addition by spectrophotometric method
In short: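 E. coli ClpB ATPase in 100 mM Tris/HCl pH 8, 1 mM DTT, 1 mM EDTA, 10 mM MgCl2, 37 °C. ClpB and compound (DMSO stock diluted in buffer) combined first; reaction started by adding ATP. ATP hydrolysis followed as inorganic phosphate generated; equivalent DMSO amounts served as controls.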

Escherichia coli [7] = assay: Inhibition of Escherichia coli ClpB ATP hydrolysis activity at 1.5 uM after 15 mins by spectrophotometric method
In short: (§2)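 E. coli ClpB (concentration as monomer) assayed at 37 °C in 100 mM Tris/HCl pH 8, 1 mM DTT, 1 mM EDTA, 10 mM MgCl2. Reaction started by adding ClpB to buffer holding compound (DMSO stock diluted in buffer) and 4 mM ATP. Inorganic phosphate released from ATP quantified; matching DMSO amounts as controls.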

[8] = Half-life in human liver microsomes at 1 uM in presence of NADPH by HPLC-MS/MS method; type: ADME, microsome
[9] = Inhibition of recombinant histidine-tagged Plasmodium falciparum choline kinase expressed in Escherichia coli using choline as substrate after 30 mins by HTRF method
Escherichia coli [10] = assay: Inhibition of Escherichia coli ClpB ATP hydrolysis activity at 2 uM after 15 mins by spectrophotometric method; in short: as §2
Plasmodium falciparum [11] = assay: Antiparasitic activity against Plasmodium falciparum 3D7 infected in erythrocytes after 72 hrs by SYBR Green 1 dye-based assay; type: functional, cell-based; settings: 3D7, 72 h
Escherichia coli [12] = assay: Inhibition of Escherichia coli ClpB ATP hydrolysis activity at 1.7 uM after 15 mins by spectrophotometric method; in short: as §2

Row | SMILES | IC50 (Plasmodium falciparum [1]) | IC50 (Plasmodium falciparum [2]) | also measured
1 | O=C(NC12CC3CC(CC(C3)C1)C2)c1sc2ccccc2c1Cl | > 15 µM | > 15 µM | 
2 | C[C@@H]1CN(C(=O)c2cc3ccccc3[nH]2)C[C@H](C)O1 | > 15 µM | > 15 µM | 
3 | O=C(c1sc2ccccc2c1Cl)N1CCCCC1 | > 15 µM | > 15 µM | 
4 | O=C(c1cc2ccccc2s1)N1CCOCC1 | > 15 µM | > 15 µM | 
5 | C[C@@H]1CN(C(=O)c2sc3ccccc3c2OCc2ccc(Cl)cc2)C[C@H](C)O1 | 0.186 µM | 0.728 µM | selectivity ratio [3]: 250 to 5000; IC50 (HMEC-1): 48 µM; selectivity ratio [4]: 250 to 5000
6 | CC1CC(C)CN(C(=O)c2sc3ccccc3c2Cl)C1 (stereo unspecified) | 0.1 µM | 0.461 µM | selectivity ratio [3]: 250 to 5000; IC50 (HMEC-1): 149 µM; selectivity ratio [4]: 250 to 5000
7 | O=C(Nc1ccncc1)c1sc2ccccc2c1Cl | > 15 µM | > 15 µM | Stability [5]: Stable
8 | COc1c(C(=O)N2C[C@@H](C)O[C@@H](C)C2)sc2ccccc12 | 0.429 µM | 1.73 µM | 
9 | C[C@@H]1CN(C(=O)c2cc3ccccc3s2)C[C@H](C)O1 | 1.82 µM | 8.54 µM | 
10 | C[C@@H]1CN(C(=O)c2sc3ccccc3c2Cl)C[C@@H](C)O1 | 0.645 µM | 2.69 µM | selectivity ratio [3]: 250 to 5000; IC50 (HMEC-1): 154 µM; selectivity ratio [4]: 250 to 5000
11 | C[C@@H]1CN(C(=O)c2cc3ccccc3o2)C[C@H](C)O1 | > 15 µM | > 15 µM | 
12 | CC1CN(C(=O)c2sc3ccccc3c2Cl)CC(C)N1 (stereo unspecified) | 4.91 µM | 14.7 µM | 
13 | C[C@@H]1CN(C(=O)c2sc3cc(Cl)ccc3c2Cl)C[C@H](C)O1 | 0.407 µM | 2.09 µM | 
14 | O=C(Nc1ccccn1)c1sc2ccccc2c1Cl | > 15 µM | > 15 µM | 
15 | CCN(CC)C(=O)c1sc2ccccc2c1Cl | > 15 µM | > 15 µM | 
16 | C[C@@H]1CN(C(=O)c2sc3ccccc3c2N)C[C@H](C)O1 | 8.76 µM | > 15 µM | 
17 | C[C@@H]1CN(C(=O)c2sc3ccccc3c2OCc2ccccc2)C[C@H](C)O1 | 0.038 µM | 0.142 µM | inhibition (Escherichia coli [6]): inactive; selectivity ratio [3]: 250 to 5000; inhibition (Escherichia coli [7]): inactive; IC50 (HMEC-1): 73 µM; selectivity ratio [4]: 250 to 5000; half-life at 1 µM [8]: 2.1 min
18 | CC(=O)N1CCN(C(=O)c2cc3ccccc3s2)CC1 | 10.9 µM | 7.75 µM | 
19 | CCN(CC)CCCC(C)Nc1ccnc2cc(Cl)ccc12 (stereo unspecified) [CHLOROQUINE] |  |  | IC50 (HMEC-1): > 100 µM

Row | SMILES | IC50 (Plasmodium falciparum [1]) | IC50 (Plasmodium falciparum [2]) | also measured
20 | C[C@@H]1CN(C(=O)c2sc3ccccc3c2Cl)C[C@H](C)O1 | 0.037 µM | 0.184 µM | IC50 [9]: 6.3 µM; inhibition (Escherichia coli [10]): inactive; Stability [5]: Stable; EC50 (Plasmodium falciparum [11]): 0.3 µM; selectivity ratio [3]: 250 to 5000; IC50 (HMEC-1): 195 µM; selectivity ratio [4]: 250 to 5000; half-life at 1 µM [8]: 40 min
21 | Cc1c(C(=O)N2C[C@@H](C)O[C@@H](C)C2)sc2ccccc12 | 0.226 µM | 0.753 µM | selectivity ratio [3]: 250 to 5000; inhibition (Escherichia coli [12]): inactive; IC50 (HMEC-1): 142 µM; selectivity ratio [4]: 250 to 5000; half-life at 1 µM [8]: 44 min
22 | CCc1c(C(=O)N2C[C@@H](C)O[C@@H](C)C2)sc2ccccc12 | 0.682 µM | 2.31 µM | 
23 | COc1ccc(COc2c(C(=O)N3C[C@@H](C)O[C@@H](C)C3)sc3ccccc23)cc1 | 0.146 µM | 0.877 µM | selectivity ratio [3]: 250 to 5000; IC50 (HMEC-1): 83 µM; selectivity ratio [4]: 250 to 5000
24 | C[C@@H]1CN(C(=O)c2sc3ccccc3c2O)C[C@H](C)O1 | > 15 µM | > 15 µM | 
25 | C[C@@H]1CN(C(=O)c2sc3cc(F)ccc3c2Cl)C[C@H](C)O1 | 0.074 µM | 0.455 µM | Stability [5]: Stable
26 | C[C@@H]1CN(C(=O)c2sc3ccccc3c2OCc2ccc(F)c(F)c2)C[C@H](C)O1 | 0.141 µM | 0.747 µM | selectivity ratio [3]: 250 to 5000; IC50 (HMEC-1): 97 µM; selectivity ratio [4]: 250 to 5000
27 | C[C@@H]1CN(C(=O)c2cc3ccccc3s2)C[C@H](C)N1 | > 15 µM | > 15 µM | 
28 | C[C@@H]1CN(C(=O)c2sc3ccccc3c2NCc2ccccc2)C[C@H](C)O1 | 2.62 µM | 9.77 µM | 
29 | CC1CN(C(=O)c2cc3ccccc3o2)CC(C)N1 (stereo unspecified) | > 15 µM | > 15 µM | 
30 | CN1CCN(C(=O)c2cc3ccccc3s2)CC1 | > 15 µM | > 15 µM | 
31 | CC1CN(C(=O)c2cc3ccccc3[nH]2)CC(C)N1 (stereo unspecified) | > 15 µM | > 15 µM | 
32 | O=C(Nc1ccccc1)c1sc2ccccc2c1Cl | > 15 µM | > 15 µM | 
33 | CC1CN(C(=O)c2sc3ccccc3c2Cl)CC(C)O1 (stereo unspecified) |  | 0.26 µM | 
34 | C[C@@H]1CN(C(=O)c2sc3c(Cl)c(Cl)ccc3c2Cl)C[C@H](C)O1 | 2.22 µM | 7.44 µM | 
35 | Cc1ccc2c(Cl)c(C(=O)N3C[C@@H](C)O[C@@H](C)C3)sc2c1 | 0.086 µM | 0.596 µM | selectivity ratio [3]: 250 to 5000; IC50 (HMEC-1): 201 µM; selectivity ratio [4]: 250 to 5000
36 | C[C@@H]1CN(C(=O)c2nc3ccccc3s2)C[C@H](C)O1 | 9.79 µM | > 15 µM | 
37 | O=C(c1sc2ccccc2c1Cl)N1CCOCC1 | > 15 µM | > 15 µM | 
